# Screens: PubChem, several laboratories
# HGIII-sPLA2 inh – Blocks human group III sPLA2 activity; Q9NZ20; QFRET BODIPY PC-A2 liposome hydrolysis, fluorescence; inhibition, % at 12.2 µM; 0.56% of 370,000 active;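 active means inhibition above mean plus 3 SD of compounds lying within the high and low control bounds, cut at about 19% in these data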
# Target sequence (Q9NZ20 whole entry, looked up): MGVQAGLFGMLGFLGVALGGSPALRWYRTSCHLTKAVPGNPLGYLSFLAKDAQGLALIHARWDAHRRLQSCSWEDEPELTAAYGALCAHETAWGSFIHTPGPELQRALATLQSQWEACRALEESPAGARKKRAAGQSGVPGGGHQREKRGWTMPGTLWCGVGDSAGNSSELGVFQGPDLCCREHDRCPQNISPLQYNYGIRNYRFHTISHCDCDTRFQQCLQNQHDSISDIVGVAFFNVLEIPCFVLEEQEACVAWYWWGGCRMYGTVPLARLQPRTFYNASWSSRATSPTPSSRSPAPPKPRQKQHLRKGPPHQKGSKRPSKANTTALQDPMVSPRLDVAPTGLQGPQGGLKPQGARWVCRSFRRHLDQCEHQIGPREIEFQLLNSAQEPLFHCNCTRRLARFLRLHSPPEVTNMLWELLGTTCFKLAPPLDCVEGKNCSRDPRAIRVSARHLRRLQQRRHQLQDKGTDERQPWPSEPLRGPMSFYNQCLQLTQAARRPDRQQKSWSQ
# Hep lipid drop – hepatic lipid droplet formation modulation. AML12 mouse hepatocytes, oleate lipid droplets, BODIPY imaging. 0.4% of 240,000 active. inhibition, % at 6.5 µM;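 active means lipid droplet intensity inhibited by at least 50%, with more than 500 cells counted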
#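 Assay system: AML12 mouse liver cells | Compound dosing: One dose, 6.5 µM compound | Read-out basis: Droplet intensity reduction, % inhibition | Measured by: Fluorescence imaging, 20x objective, two fields per well | Schedule: Overnight treatment with compound plus oleate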
# Arr AP2 block – human beta-arrestin and AP2 interaction inhibition. inhibition, % at 10 µM. 0.31% of 340,000 active. FITC-arrestin peptide / GST-AP2 beads, flow cytometry; AP2 beta2 appendage carries R879A mutation;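 active means inhibition above a set limit, near 3 SD of compounds lacking own fluorescence, cut at about 54% in these data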
#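 System: GST-AP2 R879A bound to glutathione beads, E. coli-expressed. Also added: 50 nM FITC-arrestin peptide. Schedule: compound with beads 12 min RT, then probe 1 h RT. Signal: bead flow cytometry, FITC channel. Read-out basis: percent response.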
# HTR2A ag – agonists of mouse serotonin 5-HT2A receptor (HTR2A) | P35363 | CHO-K1 mHTR2A beta-arrestin complementation, luminescence; percent of 30 µM serotonin response | activation, % at 7.6 µM | 0.66% of 360,000 active;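 active means activation above a run cutoff, the mean activation of all tested compounds plus 3 SD, cut at about 14% in these data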
# PfM18AAP inh – PfM18AAP enzyme inhibition; recombinant PfM18AAP, H-Glu-NHMec fluorogenic cleavage; inhibition, % at 7.35 µM; 1.2% of 290,000 active; AID 1822;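 active means inhibition above the campaign mean inhibition over all tested compounds plus 3 SD, cut at about 28% in these data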
# NRP1-CendR mod – modulators of CendR peptide binding to human neuropilin-1 | O14786 | FAM-RPARPAR peptide binding to NRP-1, fluorescence polarization | inhibition, % at 25 µM | 0.85% of 360,000 active;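 active means inhibition or corrected inhibition above about 18%, plus a signal ratio from 0.5 to 1.5, limit read from the data, passing the limit was not always enough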
# MOR ag counter – counter-screen for mouse HTR2A agonists: human mu opioid receptor agonists. shares compounds with HTR2A ag. activation, % at 9.3 µM. 5.3% of 2,300 active. U2OS OPRM1 beta-arrestin PathHunter, luminescence; DMSO 0%, DAMGO 9.3 µM 100%;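 active means mean activation above the mean of DMSO-only wells plus 3 SD, cut at about 0.5% in these data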
# m5-HT2A ag conf – mouse HTR2A agonism confirmed | shares compounds with HTR2A ag | CHO-K1 PathHunter beta-arrestin recruitment, luminescence; DMSO 0%, 30 µM serotonin 100% | activation, % at 7.6 µM | AID 624381 | 19% of 2,300 active;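 active means mean activation across triplicates above the hit threshold derived in the original primary screen, cut at about 15% in these data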
# Numbers stand for hits; i = inactive; nt = no result shown; ! = a repeat was not active. A selection: hits, their analogues and other compounds. The true share with any hit is near 3.3%.
SMILES,HGIII-sPLA2 inh,Hep lipid drop,Arr AP2 block,HTR2A ag,PfM18AAP inh,NRP1-CendR mod,MOR ag counter,m5-HT2A ag conf
Cc1cc(C)nc(NC(=O)/C=C/c2ccccc2Cl)n1,i,i,i,i,i,i,nt,nt
O=C(CCN1CCN(c2ccccc2)CC1)N/N=C/c1ccc(O)c(O)c1O,i,i,i,15,i,i,i,51
COC(=O)[C@]12C[C@H](CC(=O)NCCCCc3ccccc3)C(=O)N(CCC3=CCCCC3)C1=C[C@H](C1CCCC1)O[C@@H]2C,i,nt,nt,nt,nt,nt,nt,nt
O=C(COc1ccc(Br)cc1)Nc1ccc(C(=O)Nc2ccccc2C(=O)O)cc1,i,i,i,17.7,i,i,i,i
Cc1ccc2c(C)c(C(=O)Nc3c(C)n(C)n(-c4ccccc4)c3=O)oc2c1C,i,i,i,17,i,i,i,40
O=C1CC(=O)Nc2cc(S(=O)(=O)N3CCOc4ccccc43)ccc2N1,i,i,i,26,i,i,i,i
C=CCNc1nnnc2c1sc1nc(N3CCOCC3)c3c(c12)CCCC3,i,i,i,i,i,i,nt,nt
O=C(NCc1ccco1)/C(=C\c1cccs1)NC(=O)c1cccs1,i,i,i,i,i,i,nt,nt
CN1CCN(C(=O)CN2C(=O)COc3ccc(S(=O)(=O)N4CCOCC4)cc32)CC1,i,i,i,18,i,i,i,i
C=C(C)c1cccc(C(C)(C)NC(=O)N2CCN(C)CC2)c1,i,i,i,i,i,i,nt,nt
COc1ccccc1CNC(=O)c1n[nH]c2ccccc12,i,i,i,19.0,i,i,i,i
O=C1c2ccccc2C(=O)c2c1ccc(C(=O)N1CCCCC1)c2NCCO,i,nt,i,i,i,i,nt,nt
Cc1cccc(C)c1NC(=O)c1sc(N)nc1-c1ccccc1,i,i,i,19.4,i,i,i,i
OCC1(Cc2ccc(Cl)cc2)CCN(CC2CC=CCC2)CC1 (configuration not stated),i,i,i,15,i,i,i,i
Fc1cccc(CN2CCN(c3ncccn3)CC2)c1,i,i,i,41.3,i,i,i,112.8
Cc1cc(=O)[nH]c(SCC(=O)Nc2ccc(F)c([N+](=O)[O-])c2)n1,i,i,nt,28,i,i,i,i
Cc1cc(C(=O)COC(=O)c2ccc3c(c2)NC(=O)CS3)c(C)n1CC1CCCO1 (configuration not stated),i,i,i,i,i,i,nt,nt
COc1cccc(-n2c(SCC(=O)N3CCCCC3)nc3c([nH]c4ccccc43)c2=O)c1,i,i,i,21,i,i,i,i
Cc1ccn2cc(CCNS(=O)(=O)c3ccc4c(c3)CCCC4)nc2c1,i,i,i,25.1,i,i,i,i
CCOC(=O)c1cnc(SCC(=O)OC)nc1N,i,i,i,26,i,i,i,i
O=c1[nH]c2cc(C(F)(F)F)ccc2n1-c1cc(C(F)(F)F)ccc1O,i,nt,i,15,nt,i,0.6,i
COc1ccc(CC2(CO)CCN(Cc3cc4ccccc4o3)CC2)cc1,i,i,i,39.6,i,i,i,65.5
CCS(=O)(=O)c1ccc(Sc2nncn2C)c([N+](=O)[O-])c1,i,i,i,15,i,i,i,i
Cc1ccccc1Nc1c(-c2ccccn2)nc2ccccn12,i,i,i,i,i,i,nt,nt
COCC(Cc1ccccc1)NC(=O)Cn1cc(C)c(=O)[nH]c1=O (configuration not stated),i,nt,i,i,nt,i,nt,nt
SMILES,HGIII-sPLA2 inh,Hep lipid drop,Arr AP2 block,HTR2A ag,PfM18AAP inh,NRP1-CendR mod,MOR ag counter,m5-HT2A ag conf
COc1cccc(Cn2c(C(C)n3c(-c4cnccn4)nc4ccccc43)nc3ccccc32)c1 (configuration not stated),i,nt,nt,i,nt,i,nt,nt
CC(=O)Nc1ccc(C(=O)N/C(=C\c2ccccc2)C(=O)Nc2cccc(C(=O)O)c2)cc1,i,nt,i,i,i,i,nt,nt
Cc1sc2ncn(CC(=O)NCCCC(=O)N3CCC(C(N)=O)CC3)c(=O)c2c1C,i,i,i,i,i,i,nt,nt
O=C(COC(=O)CCC(=O)c1ccc(Cl)cc1)NCCc1ccccc1,i,i,i,18.3,i,i,i,i
CC1CC(C)CN(CCOCCSc2ccc(Cl)cc2)C1 (configuration not stated),i,i,i,i,i,i,nt,nt
CCOc1ccc(CCNC(=O)CS(=O)(=O)Cc2nc(-c3ccc(OC)cc3)oc2C)cc1,i,i,i,i,i,i,nt,nt
CCNC(=O)C1(C)CCN(C(=O)c2ccc(-c3ccccc3)cc2)C1 (configuration not stated),i,nt,nt,i,nt,i,nt,nt
CC1(C(=O)Nc2ccc3c(c2)OCO3)CCN1C(=O)Cc1ccc(-c2ccccc2)cc1 (configuration not stated),i,nt,nt,i,nt,i,nt,nt
CC(C)C[C@H]1COc2cccc(F)c2S(=O)(=O)N1C,i,nt,nt,nt,nt,nt,nt,nt
CCn1c(Sc2ccc([N+](=O)[O-])cn2)nnc1-c1ccco1,i,i,i,i,i,i,nt,nt
COC(=O)[C@@]1(C)[C@H]2C(=O)N(C)C(=O)[C@H]2[C@H]2CN=C(SCc3ccccc3)N21,i,nt,i,17,nt,i,i,i
COC(=O)[C@@]12C[C@@H](CC(=O)NCCc3ccccc3OC)C(=O)N(Cc3cccc4ccccc34)C1=CCC(C)(C)C2,i,nt,nt,i,nt,i,nt,nt
COCCN(Cc1ccccc1)C(=O)c1cc(-c2ccc(OC)c(OC)c2)nc2ccccc12,i,i,i,17.2,i,i,i,i
COc1ccccc1CNCC(O)(c1ccc(Cl)cc1)c1ccc(Cl)cc1,i,nt,i,22,i,i,i,i
COC(=O)[C@H]1C[C@@]2(n3ccc4ccccc43)c3ccccc3N(S(=O)(=O)c3ccccc3)[C@H]2N1,i,nt,nt,nt,nt,nt,nt,nt
Cc1cccc(-c2nnc(SCC(=O)Nc3cc(C)on3)n2C)c1,i,i,i,17.8,i,i,i,i
CCN(C(=O)CSc1nnc(-c2ccccc2C)n1C)c1c(N)n(Cc2ccccc2)c(=O)[nH]c1=O,i,nt,i,14,nt,i,i,i
CCOc1ccc(NC(=S)NCc2ccc3c(c2)OCO3)cc1,i,i,i,15,i,i,i,i
Cc1cccc2cc(C#N)c(SCCN3CCCCC3)nc12,nt,nt,nt,nt,i,nt,nt,nt
CN1CCC[C@H]1c1cccnc1,i,nt,i,38!,nt,i,i,i
NC(=S)NNc1cccc2cccnc12,i,i,i,i,i,i,nt,nt
CCOc1ccccc1Nc1nc(-c2sc(NC(=O)c3ccco3)nc2C)cs1,i,nt,i,i,i,i,nt,nt
COC(=O)N1CCC2CC1c1c(Cl)cccc12 (configuration not stated),i,nt,nt,i,nt,i,nt,nt
CCOC(=O)C1=NOC(C(C)=O)(C(=O)Nc2cc(C)cc(C)c2)C1 (configuration not stated),i,nt,nt,nt,nt,nt,nt,nt
